From PubChem BioAssay AID617 (SRMLSC, 2007)

System: E. coli BW25113 ΔtolC growth inhibition, OD615
Assay: growth inhibitors of E. coli tolC mutant, dose response, strain BW25113 ΔtolC::kan (AID 617)
Method in brief: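 Material: E. coli BW25113 ΔtolC::kan bacteria; input: inoculum from 1:1000-diluted 1.5 h subculture; medium: kanamycin-containing LB broth, 50 µg/mL; dosing: compounds in serially diluted dose-response series; incubation: 20 h exposure at 37 °C; measured by: absorbance at 615 nm; control set: chloramphenicol control, 30 µM final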

First: CN(c1ccccc1)S(=O)(=O)c1ccc(C(=O)Nc2nnc(-c3ccc(F)cc3)o2)cc1
Second: O=C(Nc1nnc(-c2ccc3c(c2)OCCO3)o1)c1ccc(Cc2ccccc2)cc1
The IC50 of the first is 16-fold lower: 0.21 µM for the first, 3.26 µM for the second. The first is the more potent here.

Going from `Cc1ccc(/C(O)=C2\C(=O)C(=O)N(c3cc(C)on3)C2c2cccc(Br)c2)cc1` (centres undefined) to `COc1ccc(-c2noc(C)c2-c2ccc3ccccc3n2)c(O)c1`, the IC50 falls from 13.8 µM to 8.91 µM (1.5-fold).

Going from `c1ccc(Cn2nnc3c(N4CCN(Cc5ccc6c(c5)OCO6)CC4)ncnc32)cc1` to `Cn1c(=O)n(Cc2ccccc2)c(=O)c2c1nc1n2CCCN1Cc1ccccc1`, the IC50 rises from 22.6 µM to 42.8 µM (1.9-fold). The first is the more potent here.

Compared with `Cc1oc2c(CN3CCCC3)c(O)ccc2c(=O)c1-c1ccc(Br)cc1`, `O=c1cc(O)c2c(=O)n3c4c(cccc4c2o1)CCC3` is 9-fold lower in IC50: 25.5 µM for the first, 2.82 µM for the second.

Going from `CCCCN1C(=O)NC(=O)C2(Cc3c(nc4c(C)cccn4c3=O)N3CCc4ccccc4C32)C1=O` (centres undefined) to `Cc1cccc2cc(C(c3nnnn3CC3CCCO3)N3CCc4ccccc4C3)c(=O)[nH]c12` (centres undefined), the IC50 rises from 3.2 µM to 35.4 µM (11-fold). The first is the more potent here.

Going from `Cc1cc(S(=O)(=O)N2CCN(c3ccccc3C)CC2)ccc1F` to `Cc1cccc(N2CCN(C(=O)Cc3c(C(=O)O)[nH]c4ccc(Cl)cc34)CC2)c1C`, the IC50 falls from 14.6 µM to 7.52 µM (1.9-fold).

First: Clc1ccc(Cn2ncc3c(NCc4ccco4)ncnc32)c(Cl)c1
Second: COC(=O)C1=C(N)Oc2cc(C)n(Cc3ccco3)c(=O)c2C1c1cccc(Cl)c1 (centres undefined)
The IC50 of the first is 2-fold higher: 53.4 µM for the first, 26.5 µM for the second.

Compared with `COc1ccc(C2(O)CC3CCC(C2)N3c2cc(C)nc(-c3ccccc3)n2)cc1` (centres undefined), `COc1ccc(C(C(O)C(=O)c2c[nH]c3ccccc23)N2CCN(c3ccccc3)CC2)cc1` (centres undefined) is 1.6-fold lower in IC50: 11.7 µM for the first, 7.52 µM for the second.

First: O=C(Nc1scc(-c2cccs2)c1C(=O)O)c1cccs1
Second: Cc1ccc(C(=O)Nc2nc(COc3ccccc3)cs2)s1
The IC50 of the first is 9.6-fold lower: 10.5 µM for the first, 101 µM for the second.

First: Cc1cc2c(cc(C(=O)OCC(=O)NCc3cccs3)n2C(C)C)o1
Second: Cc1cc(NS(=O)(=O)c2ccc(NC(=O)COc3ccccc3C(C)C)cc2)no1
The IC50 of the first is 1.5-fold higher: 25 µM for the first, 16.5 µM for the second. The second is the more potent here.

`Cc1ccc(S(=O)(=O)Nc2cccc(-c3cn4ccsc4n3)c2)cc1` and `CN(c1cccc(NC(=O)Nc2cccc(Cl)c2)c1)S(C)(=O)=O` are within 1.5-fold of each other in IC50: 15.5 µM for the first, 12.7 µM for the second.

`Cc1cccc(NC(=O)CSc2nnc(-c3cc(C)n(-c4ccccc4)c3C)o2)c1C` and `Cc1cc(/C=C(/C#N)c2cccc(F)c2)c(C)n1-c1cccnc1` are within 1.5-fold of each other in IC50: 14 µM for the first, 10.9 µM for the second.

`NC1=NC(c2cn(-c3ccccc3)nc2-c2cccs2)n2c(nc3ccccc32)N1` (centres undefined) and `CCOC(=O)N1CCN(c2nc(N(c3ccccc3)c3ccccc3)nc(-n3ccnc3)n2)CC1` are within 1.5-fold of each other in IC50: 16.4 µM for the first, 20.3 µM for the second.

`CCC1CCCCN1C(=O)c1cc(-c2ccc(Cl)c(Cl)c2)on1` (centres undefined) and `Cc1nn(Cc2ccc(C(=O)N3c4ccc(F)cc4CCC3C)o2)c(C)c1Br` (centres undefined) are within 1.5-fold of each other in IC50: 10.3 µM for the first, 9.71 µM for the second.

Going from `Cc1ccc(C)c(Cn2c(CN(C)Cc3ccccc3)nc3c2c(=O)n(C)c(=O)n3C)c1` to `Cc1ccccc1OCCCN1C(=O)C(=O)c2cccc(C)c21`, the IC50 rises from 14.2 µM to 103 µM (7.3-fold).

First: CCOc1cc(-c2c(C#N)c(=O)[nH]c3c2c(C)nn3-c2ccc(F)cc2)ccc1O
Second: CCn1c2ccccc2c2cc(C3C(C#N)=C(N)Oc4n[nH]c(COC)c43)ccc21 (centres undefined)
The IC50 of the first is 9.2-fold lower: 2.48 µM for the first, 22.7 µM for the second.

Compared with `CCOc1ccc2nc(NC(=O)C(CC)Sc3nc(C)cc(=O)[nH]3)sc2c1` (centres undefined), `CCCCOn1c(C)c(C(=O)OCC)c2c3nonc3ccc21` is 1.5-fold higher in IC50: 12.1 µM for the first, 18.4 µM for the second. The first is the more potent here.

Compared with `CC1=C(C(=O)OC(C)C)C(c2c[nH]c3ccccc23)n2ncnc2N1` (centres undefined), `COc1ccc(OC)c(S(=O)(=O)n2cnc3cc(C)c(C)cc32)c1` is 1.9-fold higher in IC50: 6.11 µM for the first, 11.4 µM for the second.

Compared with `O=C(NCc1ccc2c(c1)OCO2)c1ccc(-c2ccc(Cl)cc2)o1`, `COc1ccc(-c2cnc(SCC(=O)Nc3ccc4c(c3)OCO4)n2Cc2ccco2)cc1` is 2.2-fold higher in IC50: 5.02 µM for the first, 11.1 µM for the second. The first is the more potent here.

`O=C(Cc1ccc(Br)cc1)c1ccc(O)cc1O` and `CC(Nc1ccc(Br)cn1)c1cc(Cl)ccc1O` (centres undefined) are within 1.5-fold of each other in IC50: 7.26 µM for the first, 5.61 µM for the second.

First: CN(C)[C@@H]1C(=O)C(C(N)=O)=C(O)[C@@]2(O)C(=O)C3=C(O)c4c(O)ccc(Cl)c4[C@@H](O)[C@H]3C[C@@H]12
Second: O=C(Nc1ccc(N2CCN(C(=O)c3ccco3)CC2)c(Cl)c1)c1c(F)c(F)c(F)c(F)c1F
The IC50 of the first is lower: under 0.2 µM for the first, 3.96 µM for the second. The first is the more potent here.

`CCCCCCc1ccc(-c2ncc(N)cn2)cc1` and `CCCOc1ccc(C(=O)N2CCN(c3ccc(NC(=O)CC)cc3Cl)CC2)cc1` are within 1.5-fold of each other in IC50: 16.6 µM for the first, 14.6 µM for the second.

First: Cc1cc(C)n(-c2nc(NC(C)C)nc(NC(C)C)n2)n1
Second: COc1cc(NS(=O)(=O)c2ccc(OC)c(C)c2C)c(OC)cc1Cl
The IC50 of the first is 5.7-fold lower: 2.96 µM for the first, 16.8 µM for the second.

Going from `CC1CCN(S(=O)(=O)c2ccc(Cl)cc2Br)CC1` to `Cc1ccccc1-c1nc(CS(=O)(=O)CC(=O)N2CCc3ccccc3C2)c(C)o1`, the IC50 rises from 17.5 µM to 31.7 µM (1.8-fold). The first is the more potent here.

First: O=S(=O)(NC1CCCC1)c1ccc(S(=O)(=O)N(Cc2cccs2)CC2CCCO2)cc1 (centres undefined)
Second: Cc1ccc2[nH]c(=O)c(CN(Cc3ccc4c(c3)OCO4)Cc3nnnn3C3CCCC3)cc2c1
The IC50 of the first is 2-fold lower: 21 µM for the first, 42.3 µM for the second.

Going from `O=C(NCc1ccco1)c1cnn2c1NC(c1ccc(Br)cc1)CC2C(F)(F)F` (centres undefined) to `O=C(Nc1nc(-c2ccccn2)cs1)C1COc2ccccc2O1` (centres undefined), the IC50 falls from 12.8 µM to 0.97 µM (13-fold). The second is the more potent here.

`Cc1cccc(-c2cc3nc4c(c(N5CCOCC5)n3n2)CCCC4)c1` and `O=C(N1CCN(c2ccccn2)CC1)N1c2ccccc2Sc2ccccc21` are within 1.5-fold of each other in IC50: 16 µM for the first, 19.4 µM for the second.
